# Screening results: PubChem BioAssay, several laboratories
# In the library only some 2.1% were active in any assay of this set; here they are far more common.
# Insulin prom inh: inhibitors of insulin promoter-driven GFP, primary screen, imaging, TRM-6 cells (human fetal islet line), eGFP reporter, cell count; reporter expression induced with tamoxifen; inhibition, % at 2 µM; actives 0.9% (n = 130,000); AID 1273, 2008;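 active = inhibition above the mean plus 3 SD, with well images judged a real hit on visual review, cut at about 60% in these data, passing the limit was not always enough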
# PKD1 kinase inh: inhibitors of human PKD1 kinase, biochemical, fluorescence polarization | actives 0.056% (n = 200,000) | inhibition, % (no concentration beside the values) | PKD1 kinase fluorescence polarization assay | AID 797, 2007 | Serine/threonine-protein kinase D1 (Homo sapiens), Q15139; in the data active = inhibition above about 50%
# Target sequence (Q15139 whole entry, looked up): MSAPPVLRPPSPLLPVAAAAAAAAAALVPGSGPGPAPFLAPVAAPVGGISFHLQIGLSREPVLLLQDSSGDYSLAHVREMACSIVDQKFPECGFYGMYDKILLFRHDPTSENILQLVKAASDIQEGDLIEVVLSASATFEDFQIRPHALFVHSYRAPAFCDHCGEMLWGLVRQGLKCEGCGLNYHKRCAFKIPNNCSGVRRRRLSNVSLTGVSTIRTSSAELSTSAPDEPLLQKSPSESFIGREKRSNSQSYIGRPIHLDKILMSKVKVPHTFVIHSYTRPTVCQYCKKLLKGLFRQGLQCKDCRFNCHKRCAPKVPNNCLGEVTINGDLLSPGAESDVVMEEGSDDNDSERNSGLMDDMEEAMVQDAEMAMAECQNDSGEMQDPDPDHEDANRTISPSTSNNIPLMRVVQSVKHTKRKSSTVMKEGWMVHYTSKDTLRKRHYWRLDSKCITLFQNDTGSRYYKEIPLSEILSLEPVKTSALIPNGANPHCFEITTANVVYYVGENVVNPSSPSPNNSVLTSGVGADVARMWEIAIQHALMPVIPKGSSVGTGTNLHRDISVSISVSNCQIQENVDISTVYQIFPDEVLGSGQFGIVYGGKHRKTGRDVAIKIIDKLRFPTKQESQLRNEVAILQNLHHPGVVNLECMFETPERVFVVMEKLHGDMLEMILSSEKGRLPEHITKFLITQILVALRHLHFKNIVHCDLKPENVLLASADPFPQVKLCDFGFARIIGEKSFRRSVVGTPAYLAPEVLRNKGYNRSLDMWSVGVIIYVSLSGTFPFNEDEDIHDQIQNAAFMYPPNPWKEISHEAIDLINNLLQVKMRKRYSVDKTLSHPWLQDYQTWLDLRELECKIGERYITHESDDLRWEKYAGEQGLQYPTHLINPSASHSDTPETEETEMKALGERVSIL
# Autophagy HCS: autophagy modulators in MEF cells, primary screen, imaging, high-content, MEF GFP-LC3. MEF GFP-LC3 puncta imaging; test concentration mostly 10 µM. calls only at 10 µM (by protocol). AID 463193, 2010. actives 0.98% (n = 190,000);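 active = percentage of spot-positive cells more than 3 SD above its plate mean, without a fluorescence outlier flag or 80% toxicity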
# Arbovirus inh: antivirals against arbovirus infection, primary screen, cell-based, full library, 10K replicate subset. actives 0.37% (n = 200,000). inhibition, % at 10 µM. AID 1251, 2008. arbovirus infection cell-based antiviral screen; in the data active = inhibition above about 30%
# RBBP9 inh: human RBBP9 inhibitors, primary screen, biochemical, fluorescence polarization, FP-Rh probe, HTS; Serine hydrolase RBBP9 (Homo sapiens), O75884; recombinant RBBP9; inhibition, % at 7.94 µM; actives 0.2% (n = 220,000);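 active = inhibition above the campaign mean of all tested compounds plus 3 SD, cut at about 14% in these data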
#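 System: RBBP9 protein / Quantity: 2.5 µM RBBP9 dispensing solution, before mixing / Also added: Serine-hydrolase probe FP-Rh, 375 nM pre-mixing / Dosing: 7.94 µM single dose, 0.794% DMSO / Timing: enzyme-compound preincubation 30 min, then probe labeling 45 min, 25 °C / Signal: FP readout at 525/598 nm / Controls: DMSO-treated enzyme wells and wells lacking RBBP9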
# Insulin prom up: insulin promoter activators in MIN6 cells, imaging, high-content screening, mouse beta cells; z-score at 5 µM; MIN6 insulin promoter-GFP reporter; hits give high values; actives 0.3% (n = 190,000);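 active = z-score above 3 at 5 µM with at least 500 cells counted in the well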
# A number is an active result; n = inactive; u = inconclusive; x = not tested or not shown; + = active, no number.
SMILES,Insulin prom inh,PKD1 kinase inh,Autophagy HCS,Arbovirus inh,RBBP9 inh,Insulin prom up
CC(=O)Cn1ncc(Br)c(Br)c1=O,x,n,+,n,n,x
COc1ccc(C2=C(N)c3ccccc3C2=O)cc1,71.4,n,n,n,n,n
CC(NC(=O)c1ccc(Br)cc1)c1ccccc1 (stereo not given),n,n,n,n,n,n
CCOc1ncnc2c1sc1nc(C)cc(C)c12,x,x,x,x,n,n
CCNc1ccc(S(=O)(=O)N(C)C)cc1NCC(=O)Nc1ccccc1Cl,x,n,n,n,n,n
Cc1cc(C)n(/N=C/c2cccs2)c(=O)c1C#N,x,n,n,n,n,x
COC(=O)Nc1ccc(S(=O)(=O)N2CCCc3ccccc32)cc1,x,n,+,n,n,n
COc1cc(OC)cc(-c2cc3nc4c(c(N5CCN(c6ncccn6)CC5)n3n2)CCCC4)c1,x,n,n,n,n,n
O=C/C(=C\Nc1ccc(Cl)cn1)c1nc2cc(Cl)ccc2o1,x,n,n,30,n,n
Cc1cc(C)cc(NC(=O)NCc2nnc(SCc3ccccc3)n2C)c1,x,n,n,n,n,n
COC(=O)c1c(NC(=O)CN2CCC3(O)CCCCC3C2c2ccc(F)cc2)sc(C)c1C (stereo not given),n,n,n,n,n,n
Cc1ccc(N=Cc2c(O)[nH]c3ccccc23)c([N+](=O)[O-])c1,x,n,n,n,n,n
O=C(O)Cn1c(=O)cnc2ccccc21,n,n,n,n,n,n
COc1ccc(/C=N/Nc2cc(N3CCCC3)nc(N3CCCC3)n2)cc1,n,n,+,n,n,n
C#C[C@]1(O)CC[C@H]2[C@@H]3CCc4cc(OC)ccc4[C@H]3CC[C@@]21C,n,n,+,n,n,x
COc1ccc(C2C(=O)N(CCc3ccccc3)CC(=O)N2C2CCCCC2)cc1 (stereo not given),n,n,n,n,n,x
COc1ccccc1C1CC(=O)Nc2cc3c(cc21)OCCO3 (stereo not given),n,n,+,n,n,n
O=C(C1CCN(Cc2ccccc2)CC1)N1CCN(C/C=C/c2ccccc2)CC1,n,n,+,n,n,n
CCC(=O)n1nc(-c2ccc(Cl)cc2)nc1NCc1ccccc1,x,n,+,n,n,n
CCOC(=O)c1sc(NC(=O)c2ccccc2C(=O)O)c(C(=O)OCC)c1C,x,x,x,x,n,n
CC(CC(=O)O)CC(=O)Nc1cc(C(F)(F)F)cc(C(F)(F)F)c1 (stereo not given),x,x,x,x,n,n
O=C(C1=C[C@H](C2CC2)C[C@H](OCCCCO)O1)N1CCN(Cc2ccccc2)CC1,x,n,n,n,n,3.72
Cc1nc(SCC(C)C)[nH]c(=O)c1Cc1ccccc1,x,n,+,n,n,n
C[N+]1(CCC(=O)c2ccccc2)CCCCC1,64,n,n,n,n,n
COc1cc(CNc2ncnc3c2[nH]c2ccc(C)cc23)cc(OC)c1,x,x,x,x,n,n
SMILES,Insulin prom inh,PKD1 kinase inh,Autophagy HCS,Arbovirus inh,RBBP9 inh,Insulin prom up
CN(C)CCCN(C(=O)c1cccs1)c1nc(-c2ccccc2)cs1,x,n,+,n,n,n
COC(=O)c1ccc(COC(=O)c2ccc(S(=O)(=O)N3CCC(C)CC3)cc2)o1,n,n,n,n,n,n
CC1(C)Cc2nc3sc4c(SCC(=O)NCc5ccccc5)ncnc4c3cc2CO1,n,n,+,n,n,n
O=C(CCSCc1ccc(Cl)cc1)NCCc1ccccc1,n,n,n,n,n,n
O=C(Nn1c(-c2ccc(Br)cc2)nc2ccccc2c1=O)c1cccnc1,78,n,n,n,n,n
C=C(C)COc1ccc(-c2n[nH]c(C)c2-c2ccc(Br)cc2)c(O)c1,n,n,+,n,n,x
Cc1nn(-c2ccccc2)c(Cl)c1/C=N/NS(=O)(=O)c1ccc(Br)cc1,69,n,n,n,n,n
CCN(CC)c1nc2ccccc2[nH]1,72.2,n,n,n,n,n
Cc1ccc([N+](=O)[O-])cc1N,x,n,n,n,n,n
COc1ccc(C(c2nnnn2CC2CCCO2)N2CCN(c3ccc(F)cc3)CC2)cc1 (stereo not given),x,n,n,n,n,n
O=[N+]([O-])c1ccc(CSc2nc3ccccc3o2)cc1,x,n,n,n,n,n
COc1ccc(C(=O)c2cc([N+](=O)[O-])ccc2N2CCN(C)CC2)cc1,x,n,+,n,n,n
Cc1cc(NC(=O)CSc2nnc3c(C)cc4c(C)ccc(C)c4n23)no1,n,n,n,n,n,n
C=C(C)C1CC=C(C)/C(=N/NC(=O)c2ccc(NC(=O)CC)cc2)C1 (stereo not given),n,n,n,n,n,n
Cc1cccn2cc(CCNS(=O)(=O)c3cccs3)nc12,x,x,x,x,n,n
O=C(CNC(=O)C(c1ccccc1)c1ccccc1)N/N=C/c1ccc(O)c([N+](=O)[O-])c1,n,n,n,n,n,n
CC(=O)Nc1ccc(OCCC[n+]2ccccc2)cc1,x,n,n,n,n,n
CCOC(=O)/C(=C/C=C1\Sc2cc(OCC)c(OCC)cc2N1CC)C(C)=O,n,n,+,n,n,16
Cc1ccc(-c2cn(-c3ccccc3)c(SCC(=O)NC3CCS(=O)(=O)C3)n2)cc1C (stereo not given),n,n,n,n,n,n
Cc1cc2c(N3CCCCC3C)ncnc2s1 (stereo not given),n,n,n,n,n,n
CCCCC(=O)NC(c1cccs1)c1cc(Cl)c2cccnc2c1O (stereo not given),x,n,n,n,n,n
COCC(=O)N(Cc1ccco1)c1nnc(C2CCOC2)s1 (stereo not given),n,n,+,n,n,n
O=C(OCn1ncc(Br)c(Br)c1=O)c1c(F)cccc1F,n,n,+,n,n,u
O=C(C1CCC(CNS(=O)(=O)c2cccc3cccnc23)CC1)N1CCc2ccccc21 (stereo not given),x,n,+,n,n,u
Cc1ccc(S(=O)(=O)CCSc2cccc(C(=O)Nc3ccccc3C(=O)O)c2)cc1,n,n,n,43.5,n,n
O=C(NC1=NCCS1)c1ccc(Cl)c(S(=O)(=O)N2CCCC2)c1,n,n,n,32.1,n,n
CN(C)c1ncnc2c1ncn2C1OC(CO)C(O)C1O (stereo not given),91.7,n,n,n,n,n
Cc1ccc(Nc2c(-c3ccc(N4CCOCC4)cc3)nc3ncccn23)cc1,n,n,+,n,n,n
O=C(NCc1ccccc1Cl)C1CCCN(S(=O)(=O)c2cnc[nH]2)C1 (stereo not given),x,n,n,n,n,n
Cc1ccc(-c2cc(C(F)F)n3ncc(C(=O)N4CCc5ccccc54)c3n2)cc1,n,n,+,n,n,n
